Results: the array DNA melting data of Ke et al. (doi:10.1101/2024.01.08.574731)

What was measured:
[1] = folding enthalpy; higher = less favourable; fluorescence melt of hairpins on a sequencing array, two-state fit; conditions: sodium 0.088 M
In short: (§1)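 Hairpins were imaged by Cy3 fluorescence on a sequenced MiSeq flow cell with annealed Cy3 and quencher oligos, in 50 mM Na-HEPES pH 8.0, 25 mM NaCl, in 2.5 °C steps up to 60 °C. Bootstrapped two-state fits of normalised signals gave melting temperature and folding enthalpy. Four replicates were combined by inverse variance, and fitted temperatures were raised by 9.35 °C to match UV melts.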

[2] = melting temperature; fluorescence melt of hairpins on a sequencing array, two-state fit, raised by 9.35 °C to match UV melts; conditions: sodium 0.088 M
In short: as §1

Row | Sequence | folding enthalpy [1] | Tm [2]
1 | GACAGCGAAAGCTAAGTC ((((((....)))..))) | -17.5 kcal/mol | 38.2 °C
2 | GACAGCGAAAGCTATGTC ((((((....)))..))) | -19.1 kcal/mol | 43.5 °C
3 | GACAGCGGAAACGCTACC (..((((....))))..) | -11.1 kcal/mol | 24.2 °C
4 | GACAGGCCGAAAGGCGTC (((..(((....)))))) | -14.9 kcal/mol | 47.7 °C
5 | GACAGGGGAAACCCCGTC (((.(((....))).))) | -24.6 kcal/mol | 50.3 °C
6 | GACAGGGGAAACCTTGTC ((((.((....)).)))) | -32.4 kcal/mol | 45.2 °C
7 | GACAGTGGAAACACTGTC (((((((....))))))) | -39.5 kcal/mol | 60.8 °C
8 | GACAGTGGAAACGCTGTC (((((.(....).))))) | -40.9 kcal/mol | 52.1 °C
9 | GACATACGAAAGTAGTC (((.(((....)))))) | -22.2 kcal/mol | 41.5 °C
10 | GACATAGGAAACTATGCC (.(((((....))))).) | -18.6 kcal/mol | 34.3 °C
11 | GACATCGCGAAAGCGGTC (((..(((....)))))) | -11.6 kcal/mol | 34.8 °C
12 | GACATCGGAAACGACGTC (((.(((....))).))) | -28 kcal/mol | 43.3 °C
13 | GACATGCGAAAGCAGGTC (((.(((....))).))) | -29.8 kcal/mol | 65.7 °C
14 | GACATGGGAAACTATGTC (((((.(....).))))) | -27.6 kcal/mol | 44.4 °C
15 | GACATTACGAAAGTAGTC (((..(((....)))))) | -14.8 kcal/mol | 27.4 °C
16 | GACATTGGAAACAGTGTC ((((.((....)).)))) | -33.1 kcal/mol | 42.6 °C
17 | GACCAAGGAAACTTGATC ((.((((....)))).)) | -16.8 kcal/mol | 28.8 °C
18 | GACCACCCGAAAGGGGTC (((..(((....)))))) | -13.1 kcal/mol | 46.5 °C
19 | GACCACGAAAGTGCAGTC ((((((....)))..))) | -17.5 kcal/mol | 36.6 °C
20 | GACCACGGAAACGCGGTC ((((.((....)).)))) | -49 kcal/mol | 53.2 °C
21 | GACCACGGAAACGTGGCC (.(((((....))))).) | -13.3 kcal/mol | 49.9 °C
22 | GACCAGAAATGGTC (((((....))))) | -33.2 kcal/mol | 51.2 °C
23 | GACCAGCGAAAGCTAGTC (((.(((....))).))) | -23.1 kcal/mol | 44.8 °C

Row | Sequence | folding enthalpy [1] | Tm [2]
24 | GACCAGGGAAACCTGACC (..((((....))))..) | -10 kcal/mol | 30.1 °C
25 | GACCCAGAAATGGGTC ((((((....)))))) | -35.3 kcal/mol | 64 °C
26 | GACCCAGGAAACTGAGTC (((.(((....))).))) | -30 kcal/mol | 37.9 °C
27 | GACCCAGGAAACTGGATC ((.((((....)))).)) | -17.9 kcal/mol | 38.8 °C
28 | GACCCCACGAAAGTGGTC (((..(((....)))))) | -8.51 kcal/mol | 28.9 °C
29 | GACCCCCCGAAAGGGGTC (((..(((....)))))) | -15.2 kcal/mol | 57.2 °C
30 | GACCCCCGAAAGGGCGTC (((.(((....))).))) | -25.1 kcal/mol | 55.4 °C
31 | GACCCCGAAAGGGATGTC ((((((....)))..))) | -15.6 kcal/mol | 41.2 °C
32 | GACCCCGAAAGGGCAGTC ((((((....)))..))) | -14 kcal/mol | 35.4 °C
33 | GACCCCGAAAGGGCCGTC ((((((....)))..))) | -14 kcal/mol | 35.7 °C
34 | GACCCCGAAAGGGCTGTC ((((((....)))..))) | -14.6 kcal/mol | 40.9 °C
35 | GACCCCGAAAGGGTGGTC ((((((....)))..))) | -16.5 kcal/mol | 49.4 °C
36 | GACCCCGAAAGGGTTGTC ((((((....)))..))) | -14.4 kcal/mol | 43.4 °C
37 | GACCCGGGAAACCGAGTC (((.(((....))).))) | -32.8 kcal/mol | 45.3 °C
38 | GACCCGGGAAACCGGGCC (.(((((....))))).) | -12.6 kcal/mol | 53.3 °C
39 | GACCGACGAAAGTCAGTC (((.(((....))).))) | -23.5 kcal/mol | 47.9 °C
40 | GACCGACGAAAGTCTGTC (((.(((....))).))) | -31.1 kcal/mol | 48.7 °C
41 | GACCGAGGAAACCCGGTC (((((.(....).))))) | -36.4 kcal/mol | 53.2 °C
42 | GACCGCACGAAAGTGGTC (((..(((....)))))) | -21.1 kcal/mol | 47 °C
43 | GACCGCCCGAAAGGGGTC (((..(((....)))))) | -15.4 kcal/mol | 42.3 °C
44 | GACCGCCGAAAGGCCGTC (((.(((....))).))) | -18.8 kcal/mol | 50.7 °C
45 | GACCGCGAAAGCGACGTC ((((((....)))..))) | -13.2 kcal/mol | 45.8 °C
46 | GACCGCGAAAGCGGAGTC ((((((....)))..))) | -7.63 kcal/mol | 40.6 °C

Row | Sequence | folding enthalpy [1] | Tm [2]
47 | GACCGCGAAAGCGGGTC ((((((....))).))) | -11.9 kcal/mol | 68.8 °C
48 | GACCGCGAAAGCGGTGTC ((((((....)))..))) | -8.7 kcal/mol | 63.8 °C
49 | GACCGCGAAAGCGTTGTC ((((((....)))..))) | -13.2 kcal/mol | 40.1 °C
50 | GACCGCGGAAACGCAGTC (((.(((....))).))) | -24.6 kcal/mol | 48.9 °C
51 | GACCGGAAACGGTC (((((....))))) | -28.3 kcal/mol | 67.5 °C
52 | GACCGGCCGAAAGGCGTC (((..(((....)))))) | -12.5 kcal/mol | 38.4 °C
53 | GACCGTGGAAACACAGTC (((.(((....))).))) | -23.8 kcal/mol | 40.5 °C
54 | GACCGTGGAAACATGGTC ((((.((....)).)))) | -43.2 kcal/mol | 54.2 °C
55 | GACCGTGGAAACGTGGTC ((((..(....)..)))) | -23.6 kcal/mol | 45.5 °C
56 | GACCTCCGAAAGGAGTC (((.(((....)))))) | -15.3 kcal/mol | 49.2 °C
57 | GACCTCCGAAAGGATGTC (((.(((....))).))) | -32.4 kcal/mol | 47.3 °C
58 | GACCTGCCGAAAGGCGTC (((..(((....)))))) | -9.15 kcal/mol | 29.3 °C
59 | GACCTGCGAAAGCAAGTC (((.(((....))).))) | -25.3 kcal/mol | 47.1 °C
60 | GACCTGGCGAAAGCCGTC (((..(((....)))))) | -5.62 kcal/mol | 34.9 °C
61 | GACCTTGGAAACAAAGTC (((.(((....))).))) | -20.3 kcal/mol | 26 °C
62 | GACCTTGGAAACAAGACC (..((((....))))..) | -10.9 kcal/mol | 20 °C
63 | GACCTTGGAAACAAGATC ((.((((....)))).)) | -21 kcal/mol | 30.6 °C
64 | GACGAAACGAAAGTTGTC (((..(((....)))))) | -19.6 kcal/mol | 35 °C
65 | GACGAACGAAAGTTGGTC (((.(((....))).))) | -36.7 kcal/mol | 48.8 °C
66 | GACGAAGGAAACTCCGTC ((((.((....)).)))) | -26.2 kcal/mol | 37.7 °C
67 | GACGACCGAAAGGTGGTC (((.(((....))).))) | -34.8 kcal/mol | 56 °C
68 | GACGACCGAAAGGTTGTC (((.(((....))).))) | -42.3 kcal/mol | 63.4 °C
